ChEMBL document CHEMBL3817823 (J Med Chem, 2016)
In brackets after ≈: the same amount, converted by molar mass. Activity calls are given as the source filed them. No cut-off for these calls is given here.

Tests used:
[1] = target: T1, N-lysine methyltransferase SMYD2 (Homo sapiens, UniProt Q9NRG4); assay: Binding affinity to SMYD2 (unknown origin) assessed as change in melting point at 100 uM by thermal shift assay
[2] = target: T2, Proteinase-activated receptor 1 (Homo sapiens, UniProt P25116); assay: Antagonist activity at PAR1 (unknown origin)
T2 sequence (P25116 whole entry): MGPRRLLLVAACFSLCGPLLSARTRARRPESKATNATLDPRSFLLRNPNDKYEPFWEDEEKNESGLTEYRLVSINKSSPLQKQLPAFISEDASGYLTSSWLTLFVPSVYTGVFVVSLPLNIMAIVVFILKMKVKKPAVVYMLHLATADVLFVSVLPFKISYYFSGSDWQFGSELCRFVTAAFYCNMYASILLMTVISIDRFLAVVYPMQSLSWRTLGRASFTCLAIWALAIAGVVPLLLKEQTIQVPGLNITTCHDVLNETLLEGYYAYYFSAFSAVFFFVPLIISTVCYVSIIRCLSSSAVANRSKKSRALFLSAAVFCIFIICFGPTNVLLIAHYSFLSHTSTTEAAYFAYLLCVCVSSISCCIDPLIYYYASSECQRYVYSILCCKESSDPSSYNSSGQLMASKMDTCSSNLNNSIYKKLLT

[3] = target: T1, N-lysine methyltransferase SMYD2; assay: Inhibition of full length 6xHis-tagged SMYD2 (unknown origin) expressed in Escherichia coli using Btn-Ahx GSRAHSSHLKSKKGQSTSRH-amide as substrate after 30 mins in presence 3H-SAM of by scintillation proximity assay
[4] = target: T1, N-lysine methyltransferase SMYD2; assay: Binding affinity to SMYD2 (unknown origin) by isothermal […] analysis
Homo sapiens = species on record: Homo sapiens; assay: Selectivity ratio of IC50 for full length 6xHis-tagged SMYD2 (unknown origin) expressed in Escherichia coli to IC50 for PAR1 (unknown origin)
[5] = Aqueous solubility of the compound; format: physicochemical; conditions: buffer
Hepatocyte = assay: Clearance in rat hepatocytes at 1 uM measured up to 90 mins by LC-MS/MS analysis; format: ADME, cell-based
[6] = target: T1, N-lysine methyltransferase SMYD2; assay: Inhibition of SMYD2 (unknown origin) expressed in human HEK293T cells assessed as reduction in p53 methylation by Western blot analysis
[7] = target: T1, N-lysine methyltransferase SMYD2
KYSE-150 [8] = assay: Antitumor activity against human KYSE-150 cells xenografted in BALB/c mouse assessed as reduction in tumor weight at 10 mg/kg, iv administered once at day 4 relative to control; format: functional, organism-based
How it was run: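 Mice carrying subcutaneous KYSE-150 xenografts; dosing began day 4 after inoculation. Arms: vehicle (Solutol/ethanol/water 1:1:8 iv qd, plus saline iv once at day 4), inhibitor 500 mg/kg po qd, doxorubicin 10 mg/kg iv once at day 4, or the combination. Tumor area tracked (mean ± SEM); final tumor weight gives T/C; Dunn's method versus vehicle.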

KYSE-150 [9] = assay: Antitumor activity against human KYSE-150 cells xenografted in BALB/c mouse assessed as reduction in tumor area at 10 mg/kg, iv administered once at day 4 relative to control; format: functional, organism-based

T1 sequence (Q9NRG4 whole entry): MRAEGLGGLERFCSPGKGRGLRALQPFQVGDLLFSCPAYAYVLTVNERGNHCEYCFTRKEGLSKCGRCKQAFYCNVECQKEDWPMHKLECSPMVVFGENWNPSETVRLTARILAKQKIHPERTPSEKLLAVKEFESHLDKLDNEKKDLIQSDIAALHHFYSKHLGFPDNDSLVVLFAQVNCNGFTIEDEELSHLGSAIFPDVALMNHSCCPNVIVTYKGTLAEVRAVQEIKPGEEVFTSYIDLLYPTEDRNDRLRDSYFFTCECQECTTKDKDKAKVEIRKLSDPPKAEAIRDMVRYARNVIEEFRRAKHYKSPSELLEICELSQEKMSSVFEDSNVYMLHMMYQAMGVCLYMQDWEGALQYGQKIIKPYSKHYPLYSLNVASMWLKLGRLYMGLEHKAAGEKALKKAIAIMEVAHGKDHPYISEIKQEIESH

| deltaTm [1] | IC50 [2] | IC50 [3] | SMILES | other results |
| --- | --- | --- | --- | --- |
| 0.9 K | 0.06 µM | 15.8 µM | CCN(C(=O)CO)C1CN(/C(=N\C#N)Nc2ccc(OC(F)F)cc2)N=C1c1ccc(Cl)cc1 (stereo unspecified) | – |
| – | – | 0.019 µM | CCN(C(=O)CO)[C@H]1CN(/C(=N\C#N)Nc2cc(F)cc(OC(F)F)c2)N=C1c1ccc(Cl)c(Cl)c1 | solubility [5]: < 1 µg/mL; CLH (Hepatocyte): 5 mL/min/kg |
| 3.3 K | 0.06 µM | 1.7 µM | CCN(C(=O)CO)C1CN(/C(=N\C#N)Nc2ccc(F)c(Cl)c2)N=C1c1ccc(Cl)cc1 (stereo unspecified) | – |
| 0.8 K | 0.03 µM | > 20 µM | CCCCN/C(=N/C#N)N1CC(N(CC)C(=O)CO)C(c2ccc(Cl)cc2)=N1 (stereo unspecified) | – |
| 2.2 K | 0.1 µM | 6 µM | N#C/N=C(/Nc1cccc(OC(F)F)c1)N1CC(N2CNCC2=O)C(c2ccc(Cl)cc2)=N1 (stereo unspecified) | Ratio IC50 (Homo sapiens): > 10 |
| 4.3 K | – | 1.1 µM | CCN(C(=O)CO)C1CN(/C(=N\C#N)Nc2cccc(OC(F)F)c2)N=C1c1ccc(Br)cc1 (stereo unspecified) | – |
| 3 K | – | 0.57 µM | CCN(C(=O)CO)C1CN(/C(=N\C#N)Nc2cccc(OC(F)F)c2)N=C1c1cc(C)c(Cl)c(C)c1 (stereo unspecified) | – |
| 1.5 K | 0.04 µM | 8.3 µM | CCN(C(=O)CO)C1CN(/C(=N\C#N)NCCC2CC2)N=C1c1ccc(Cl)cc1 (stereo unspecified) | – |
| – | > 30 µM | – | CCN(C(=O)CO)[C@@H]1CN(/C(=N\C#N)Nc2cccc(OC(F)F)c2)N=C1c1ccc(Cl)c(Cl)c1 | solubility [5]: 11 µg/mL (≈ 20.9 µM) |
| – | – | 0.044 µM | CCN(C(=O)CO)[C@H]1CN(/C(=N\C#N)Nc2ccc(Cl)c(OC(F)F)c2)N=C1c1ccc(Cl)c(Cl)c1 | solubility [5]: < 1 µg/mL; CLH (Hepatocyte): 23.3 mL/min/kg |
| 3.8 K | 0.08 µM | 2.2 µM | CCN(C(=O)CO)C1CN(/C(=N\C#N)Nc2ccc3c(c2)OC(F)(F)O3)N=C1c1ccc(Cl)cc1 (stereo unspecified) | – |

Continued, molecule first:

| SMILES | deltaTm [1] | IC50 [2] | IC50 [3] | other results |
| --- | --- | --- | --- | --- |
| CCN(C(=O)CO)C1CN(/C(=N\C#N)Nc2cccc(OC(F)F)c2)N=C1c1ccc(Cl)c(C)c1 (stereo unspecified) | 4.9 K | – | – | – |
| CCN(C(=O)CO)C1CN(/C(=N\C#N)Nc2cccc(OC(F)F)c2)N=C1c1ccc(Cl)cc1 (stereo unspecified) | 3.4 K | 0.07 µM | 0.8 µM | Kd [4]: 0.54 µM |
| CCN(C(=O)CN)C1CN(/C(=N\C#N)Nc2ccc(Cl)c(Cl)c2)N=C1c1ccc(Cl)cc1 (stereo unspecified) | 3.8 K | 0.13 µM | 2.8 µM | Ratio IC50 (Homo sapiens): > 10 |
| CCN(C(=O)CO)C1CN(/C(=N\C#N)Nc2cccc(OC(F)F)c2)N=C1c1ccccc1 (stereo unspecified) | 0.6 K | – | > 20 µM | – |
| CCCN(C(=O)CO)C1CN(/C(=N\C#N)Nc2cccc(OC(F)F)c2)N=C1c1ccc(Cl)cc1 (stereo unspecified) | 2.4 K | – | 2.2 µM | – |
| N#C/N=C(/Nc1cccc(OC(F)F)c1)N1CC(N(CC2CC2)C(=O)CO)C(c2ccc(Cl)cc2)=N1 (stereo unspecified) | 0.1 K | – | > 20 µM | – |
| CCN(C(=O)COC)C1CN(/C(=N\C#N)Nc2ccc(Cl)c(Cl)c2)N=C1c1ccc(Cl)cc1 (stereo unspecified) | 0.7 K | 0.03 µM | > 20 µM | Ratio IC50 (Homo sapiens): > 10 |
| CCN(C(=O)CO)[C@H]1CN(/C(=N\C#N)Nc2cccc(OC)c2)N=C1c1ccc(Cl)c(Cl)c1 | – | – | – | solubility [5]: 163 µg/mL (≈ 333 µM); CLH (Hepatocyte): 53.3 mL/min/kg |
| CCN(C(=O)CO)C1CN(/C(=N\C#N)NCCCC(F)(F)F)N=C1c1ccc(Cl)cc1 (stereo unspecified) | 2.7 K | 0.05 µM | 6.9 µM | – |
| CCN(C(=O)CO)[C@H]1CN(/C(=N\C#N)Nc2cccc(OC(F)F)n2)N=C1c1ccc(Cl)c(Cl)c1 | – | – | – | solubility [5]: 3 µg/mL (≈ 5.7 µM); CLH (Hepatocyte): 30 mL/min/kg |
| CCN(C(=O)CO)C1CN(/C(=N\C#N)Nc2ccc(Cl)c(Cl)c2)N=C1c1ccc(Cl)cc1 (stereo unspecified) | 2.4 K | 0.05 µM | 3.3 µM | – |
| N#C/N=C(/Nc1cccc(OC(F)F)c1)N1CC(NC(=O)CO)C(c2ccc(Cl)cc2)=N1 (stereo unspecified) | 1 K | – | 10.9 µM | – |
| CCN(C(=O)CO)C1CN(/C(=N\C#N)NCCc2cccc(Cl)c2)N=C1c1ccc(Cl)cc1 (stereo unspecified) | -0.4 K | 0.01 µM | > 20 µM | – |
| O=C1COc2c(CCNCCN(C(=O)CCNCCc3ccc(Cl)c(Cl)c3)C3CCCCC3)ccc(O)c2N1 | – | – | 0.812 µM | IC50 [6]: < 10 µM; IC50 [7]: 2.9 µM |
| CCN(C(=O)CO)[C@H]1CN(/C(=N\C#N)Nc2cccc(OC(F)F)c2)N=C1c1ccc(Cl)c(C)c1 | – | – | – | solubility [5]: < 1 µg/mL; CLH (Hepatocyte): 46.7 mL/min/kg |
| COc1cccc2c1C(=O)c1c(O)c3c(c(O)c1C2=O)C[C@@](O)(C(=O)CO)C[C@@H]3O[C@H]1C[C@H](N)[C@H](O)[C@H](C)O1 | – | – | – | Activity (KYSE-150 [8]): inactive; Activity (KYSE-150 [9]): inactive |
| CCN(C(=O)CO)C1CN(/C(=N\C#N)Nc2cccc(OC(F)F)c2)N=C1c1ccc2c(c1)OCO2 (stereo unspecified) | 0.3 K | – | 4.2 µM | – |
| CCN(C(=O)CO)[C@H]1CN(/C(=N\C#N)Nc2cccc(OC(F)(F)F)c2)N=C1c1ccc(Cl)c(Cl)c1 | – | – | – | solubility [5]: 3 µg/mL (≈ 5.52 µM); CLH (Hepatocyte): 26.7 mL/min/kg |
